# Measured values taken from ChEMBL document CHEMBL3992561, “Synthesis of 1,3,5-trisubstituted pyrazolines as potential antimalarial and antimicrobial agents” (Bioorg Med Chem, 2017).
# Key:
# [1] = Selectivity index, ratio of IC50 for human HepG2 cells to IC50 for chloroquine-resistant Plasmodium falciparum RKL-9 schizont infected in RBC; assay type: toxicity; conditions: read-out: Ratio IC50
# Outline: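 HepG2 in RPMI 1640 with 10% FCS, 5 x 10^2 cells/well, serial dilutions (DMSO stocks) added after 1 h; 7 days at 37°C, 5% CO2; MTT 4 h, formazan in ethanol, absorbance 570 nm; IC50 by non-linear regression, one experiment in duplicate. Index = HepG2 IC50 / RKL-9 antiplasmodial IC50.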
# HepG2 = assay: Cytotoxicity against human HepG2 cells assessed as reduction in cell viability after 7 days by MTT assay; assay type: cell-based; conditions: HepG2, 168 h
# Outline: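 HepG2 cells maintained in RPMI 1640 with 10% FCS. Seeded at 5 x 10^2 cells per well and pre-incubated 1 h at 37°C, 5% CO2. Serial dilutions from DMSO stocks added, with medium and DMSO solvent controls. Cells incubated seven days, then MTT (5 mg/ml) added for 4 h. Formazan dissolved in ethanol, A570 read. IC50 by non-linear regression of % growth against log concentration.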
# Aspergillus niger = assay: Antifungal activity against Aspergillus niger MTCC 8189 after 48 hrs by broth microdilution method; assay type: functional; conditions: MTCC 8189, 48 h
# Outline: (§1)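 Fungi grown in Sabouraud liquid medium, inoculum 0.5–2.5 x 10^3 CFU/ml. Broth microdilution per NCCLS using twofold serial dilutions in sterile water from DMSO solutions. Incubated at 35°C for 48 h. MIC (µg/ml) was the lowest concentration with no visible growth by eye. Fluconazole as positive control. Mean ± SD of three replicates.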
# Plasmodium falciparum [2] = assay: Antimalarial activity against chloroquine-sensitive Plasmodium falciparum MRC-2 schizont infected in RBC measured after 24 to 30 hrs hrs by giemsa staining based light microscopic method; assay type: functional
# Outline: (§2)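 Asynchronous cultures synchronised to rings with 5% aqueous sorbitol, other stages removed by centrifugation; parasitemia about 1% in fresh washed RBCs. Compounds dissolved in DMSO, diluted in RPMI-1640, tested at several concentrations in triplicate; drug-free wells as control. Incubation 37°C in CO2 for 24-30 h until schizont maturation; methanol-fixed Giemsa smears counted under oil immersion; % inhibition, IC50 by probit; n=2.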
# Staphylococcus aureus = assay: Antibacterial activity against Staphylococcus aureus MTCC 3160 after 24 hrs by broth microdilution method; assay type: functional; conditions: MTCC 3160, 24 h
# Outline: (§3)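 Broth microdilution per NCCLS in Mueller-Hinton broth, inoculum 5 x 10^5 CFU/ml. Compounds dissolved in DMSO, twofold serial dilutions made in sterile distilled water. Incubated at 35°C for 24 h. MIC (µg/ml) taken as the lowest concentration with no visible turbidity by unaided eye. Ciprofloxacin as positive control. Three replicates, mean ± SD.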
# Bacillus subtilis = assay: Antibacterial activity against Bacillus subtilis MTCC 121 after 24 hrs by broth microdilution method; assay type: functional; conditions: MTCC 121, 24 h; outline: as §3
# Candida albicans = assay: Antifungal activity against Candida albicans MTCC 227 after 48 hrs by broth microdilution method; assay type: functional; conditions: MTCC 227, 48 h; outline: as §1
# Plasmodium falciparum [3] = assay: Antimalarial activity against chloroquine-resistant Plasmodium falciparum RKL-9 schizont infected in RBC measured after 24 to 30 hrs hrs by giemsa staining based light microscopic method; assay type: functional; outline: as §2
# Pseudomonas aeruginosa = assay: Antibacterial activity against Pseudomonas aeruginosa MTCC 741 after 24 hrs by broth microdilution method; assay type: functional; conditions: MTCC 741, 24 h; outline: as §3
# Escherichia coli = assay: Antibacterial activity against Escherichia coli MTCC 51 after 24 hrs by broth microdilution method; assay type: functional; conditions: MTCC 51, 24 h; outline: as §3
# [4] = Inhibition of beta-hematin formation assessed as reduction in acetate buffer-initiated hemozoin formation after 18 hrs by spectrophotometric method relative to control; parameters: concentration or dose not given beside the values; conditions: concentration not given here
# Outline: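 Colorimetric β-hematin assay after Ncokazi and Egan. Haemin chloride in DMSO, with compounds at 0.12–5 molar equivalents to haemin and DMSO as control. Reaction started with acetate buffer pH 5.0 and run 18 h at 37°C. Pellet then washed with DMSO to remove unreacted haematin. % inhibition computed from test versus control absorbance. Duplicate determinations.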
SMILES,selectivity ratio [1],IC50 (HepG2) [nM],MIC (Aspergillus niger) [µg/mL],IC50 (Plasmodium falciparum [2]) [nM],MIC (Staphylococcus aureus) [µg/mL],MIC (Bacillus subtilis) [µg/mL],MIC (Candida albicans) [µg/mL],IC50 (Plasmodium falciparum [3]) [nM],MIC (Pseudomonas aeruginosa) [µg/mL],MIC (Escherichia coli) [µg/mL],inhibition [4] [%]
COc1ccc(C2CC(c3ccc(O)cc3)=NN2C(=O)c2cccnc2)cc1OC (configuration not stated),213,53600,6.5,30,50,50,75,251,25,50,89
COc1ccc(C2CC(c3ccc(O)cc3)=NN2C(=O)c2cccnc2)cc1 (configuration not stated),76.3,42400,12.5,59,50,75,50,556,25,25,54
CCCc1ccc(C2CC(c3ccc(O)cc3)=NN2C(=O)c2cccnc2)cc1 (configuration not stated),216,41600,25,22,12.5,50,25,192,12.5,12.5,81
COc1ccc(C2CC(c3ccc(O)cc3)=NN2C(=O)c2cccnc2)cc1C (configuration not stated),57.5,44800,25,63,25,25,50,779,6.5,12.5,66
O=C(c1cccnc1)N1N=C(c2ccc(O)cc2)CC1c1ccc(OCc2ccccc2)cc1 (configuration not stated),4.48,11400,12.5,214,50,50,3.25,2550,12.5,25,< 5
O=C(c1cccnc1)N1N=C(c2ccc(O)cc2)CC1c1ccc(Br)cc1 (configuration not stated),60.5,58700,25,141,6.5,12.5,50,970,12.5,25,76
O=C(O)c1cn(C2CC2)c2cc(N3CCNCC3)c(F)cc2c1=O [CIPROFLOXACIN],,27000,,,,25,,401,,12.5,
OC(Cn1cncn1)(Cn1cncn1)c1ccc(F)cc1F [FLUCONAZOLE],,,25,,,,12.5,,,,
COc1ccc(OC)c(C2CC(c3ccc(O)cc3)=NN2C(=O)c2cccnc2)c1 (configuration not stated),172,56800,12.5,40,25,25,75,330,12.5,25,71
O=C(c1cccnc1)N1N=C(c2ccc(O)cc2)CC1c1ccc(F)cc1 (configuration not stated),18.1,52400,25,2500,12.5,3.25,12.5,2900,12.5,6.5,< 5
CCN(CC)CCCC(C)Nc1ccnc2cc(Cl)ccc12 (configuration not stated),,,,,,,,,,,87
CCc1ccccc1C1CC(c2ccc(O)cc2)=NN1C(=O)c1cccnc1 (configuration not stated),75.1,35400,50,81,50,50,100,471,25,12.5,53
O=C(c1cccnc1)N1N=C(c2ccc(O)cc2)CC1c1ccccc1Cl (configuration not stated),20.5,47700,3.25,240,75,12.5,6.5,2330,3.25,50,31
Cc1cc(C)c(C2CC(c3ccc(O)cc3)=NN2C(=O)c2cccnc2)c(C)c1 (configuration not stated),100,54500,25,94,12.5,12.5,50,544,6.5,6.5,67
CC(C)c1ccc(C2CC(c3ccc(O)cc3)=NN2C(=O)c2cccnc2)cc1 (configuration not stated),83.3,38700,25,34,12.5,50,12.5,465,12.5,3.25,48
CC(C)Oc1ccc(C2CC(c3ccc(O)cc3)=NN2C(=O)c2cccnc2)cc1 (configuration not stated),139,45400,12.5,38,50,75,6.5,337,50,6.5,78
O=C(c1cccnc1)N1N=C(c2ccc(O)cc2)CC1c1ccc([N+](=O)[O-])cc1 (configuration not stated),7.63,18600,25,1570,6.5,12.5,12.5,2440,25,6.5,< 5
CC(C)c1ccccc1C1CC(c2ccc(O)cc2)=NN1C(=O)c1cccnc1 (configuration not stated),30.1,49700,25,110,25,12.5,50,1650,12.5,3.25,57
